Measurements as given in ChEMBL document CHEMBL1687750, “Nonclinical pharmacokinetics of oseltamivir and oseltamivir carboxylate in the central nervous system” (Antimicrob Agents Chemother, 2009).
Each block holds one compound with its values, some of them ahead of it.

Assays:
Plasma [1] = test: Cmax in non-perfused Sprague-Dawley rat plasma assessed as active metabolite oseltamivir carboxylate level at 30 mg/kg, iv; type: ADME, organism-based; design: dose 30 mg/kg, route intravenous; conditions: in vivo
Procedure, shortened: (§1)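 Nonfasted adult rats received 30 mg/kg in aqueous 0.9% NaCl (pH 4.0) by slow tail-vein injection over 20–30 s. Groups were sampled at 5 min and 0.25, 0.5, 1, 2, 4 and 8 h, with 4–5 rats per time point, under terminal isoflurane. Blood was taken by heart puncture and CSF from the cisterna magna. Brains were homogenized either unperfused or after transcardial saline perfusion. Samples were assayed by LC-MS/MS, and pooled composite data were analyzed noncompartmentally.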

Plasma [2] = test: Terminal half life in non-perfused Sprague-Dawley rat plasma assessed as active metabolite oseltamivir carboxylate level at 30 mg/kg, iv; type: ADME, organism-based; design: dose 30 mg/kg, route intravenous; conditions: in vivo
Procedure, shortened: (§2)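 Nonfasted Sprague-Dawley rats given 30 mg/kg i.v. in 0.9% NaCl pH 4.0 by tail vein over 20–30 s. Terminal sampling under isoflurane at 5 min, 0.25, 0.5, 1, 2, 4 and 8 h (4–5 rats/time): plasma, CSF, and brain homogenate, with or without saline perfusion. LC-MS/MS. t1/2, Vss and ratios from noncompartmental analysis of pooled composite concentrations.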

Brain = test: AUC (0 to 8 hrs) after iv dose in non-perfused Sprague-Dawley rat brain assessed as active metabolite oseltamivir carboxylate level at 30 mg/kg; conditions: in vivo
[3] = Cmax ratio in brain to plasma in non-perfused Sprague-Dawley rat at 30 mg/kg, iv; type: ADME, organism-based; design: dose 30 mg/kg, route intravenous; conditions: brain and plasma; procedure, shortened: as §1
[4] = AUC ratio in brain to plasma in perfused Sprague-Dawley rat at 30 mg/kg, iv; type: ADME, organism-based; design: dose 30 mg/kg, route intravenous; conditions: brain and plasma, read-out: Ratio AUC; procedure, shortened: as §1
Cerebrospinal fluid = test: Cmax in perfused Sprague-Dawley rat cerebrospinal fluid assessed as active metabolite oseltamivir carboxylate level at 30 mg/kg, iv; type: ADME, organism-based; design: dose 30 mg/kg, route intravenous; conditions: in vivo, BLD = below limit of detection; procedure, shortened: as §1
[5] = Cmax ratio in brain to plasma in perfused Sprague-Dawley rat at 30 mg/kg, iv; type: ADME, organism-based; design: dose 30 mg/kg, route intravenous; conditions: brain and plasma; procedure, shortened: as §1
Plasma [6] = test: AUC (0 to 8 hrs) after iv dose in perfused Sprague-Dawley rat plasma assessed as active metabolite oseltamivir carboxylate level at 30 mg/kg; conditions: in vivo
Rattus norvegicus = test: Volume of distribution at steady state in Sprague-Dawley rat assessed as active metabolite oseltamivir carboxylate level at 30 mg/kg, iv; type: ADME, organism-based; design: dose 30 mg/kg, route intravenous; conditions: in vivo; procedure, shortened: as §2
[7] = Prodrug conversion assessed as oseltamivir carboxylate level in presence of Sf9 cell culture supernatant expressing human recombinant HCE2 after 30 mins; type: ADME; conditions: sf9, 0.5 h
Procedure, shortened: (§3)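 Culture supernatants from baculovirus-infected Sf9 cells (day 5–7; 1.0 mg/ml protein) were incubated in triplicate with 10 µM 14C-oseltamivir in 100 mM Tris-HCl at 37°C for 30 min. Reactions were quenched with TCA-acetonitrile, then analyzed by HPLC with fraction scintillation counting. Conversion was calculated as OC radioactivity over total radioactivity, corrected for no-enzyme hydrolysis. Wild-type virus and liver S9 served as controls.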

LLC-PK1 [8] = test: Permeability from apical to basolateral side of pig LLC-PK1 cells over expressing human MDR1; type: ADME, cell-based, Sus scrofa
Procedure, shortened: (§4)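 P-gp-transfected LLC-PK1 monolayers received [14C]oseltamivir (0.1–10 mM) plus Lucifer yellow on the apical or basolateral donor side, with or without 1 µM elacridar. Incubation was at 37°C under 5% CO2. The acceptor side was sampled at 0.5–3 h and counted by scintillation. Pe was taken from the 3 h point, without correction for marker flux. Three inserts were used per condition and averaged.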

[9] = Prodrug conversion in 7 days old male rat brain S9 fractions assessed as oseltamivir carboxylate generation rate assessed per mg of protein per min; type: ADME, tissue-based
Procedure, shortened: (§5)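 S9 from brain or liver (rat S9 made by homogenizing tissue in ~4 ml Tris-sucrose buffer per g, supernatant after 9,000 × g at 10°C; pooled human brain and liver S9 also used), protein by bicinchoninic acid assay. Oseltamivir: triplicate, 10 μM 14C-oseltamivir final, 1.0 mg S9 protein, 100 mM Tris-HCl pH 7.4, 30 min at 37°C, quenched with TCA-acetonitrile.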

[10] = Prodrug conversion in commercial brain S9 fractions assessed as paranitrophenol generation rate assessed per mg of protein per min; type: ADME
[11] = Prodrug conversion in 42 days old female rat liver S9 fractions assessed as conversion of oseltamivir to oseltamivir carboxylate; type: ADME, subcellular, S9 fraction
Procedure, shortened: (§6)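 Rat brain or liver S9 (9,000 × g supernatant; 1.0 mg protein) was incubated in triplicate with 10 µM 14C-oseltamivir (final) in 100 mM Tris-HCl pH 7.4 for 30 min at 37°C. Reactions were quenched with TCA-acetonitrile, and the fraction converted to OC was measured by radioflow HPLC with fractionation. Rate was calculated as (pmol/ml substrate × fraction hydrolyzed)/(mg protein/ml × time), minus the no-protein background.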

[12] = Prodrug conversion in human liver S9 fractions assessed as paranitrophenol generation rate assessed per mg of protein per min; type: ADME, subcellular, S9 fraction
[13] = Prodrug conversion in 42 days old male rat liver S9 fractions assessed as paranitrophenol generation rate assessed per mg of protein per min; type: ADME, subcellular, S9 fraction
Procedure, shortened: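 Control esterase activity was measured by incubating 100 µM p-nitrophenyl acetate (final) with 0.05 mg rat brain or liver S9 protein in 1.5 ml Tris-HCl pH 7.4 for 1 min at 37°C. Reactions were quenched with acetonitrile, and product was quantified by HPLC-UV against external standards. The no-protein blank rate was subtracted, and rate was expressed per mg protein per min.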

[14] = Prodrug conversion assessed as oseltamivir carboxylate level in presence of Sf9 cell culture supernatant expressing human recombinant HCE1 after 30 mins; type: ADME; conditions: sf9, 0.5 h; procedure, shortened: as §3
[15] = Prodrug conversion in human liver S9 fractions assessed as oseltamivir carboxylate generation rate assessed per mg of protein per min; type: ADME, subcellular, S9 fraction; procedure, shortened: as §5
[16] = Prodrug conversion in 42 days old male rat liver S9 fractions assessed as oseltamivir carboxylate generation rate assessed per mg of protein per min; type: ADME, subcellular, S9 fraction; procedure, shortened: as §6
[17] = Volume of distribution at steady state in Sprague-Dawley rat at 30 mg/kg, iv; type: ADME, organism-based; design: dose 30 mg/kg, route intravenous; conditions: in vivo, read-out: Vdss
Procedure, shortened: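 Nonfasted adult Sprague-Dawley rats received a single 30 mg/kg i.v. bolus in 0.9% NaCl (pH 4.0), injected slowly into the tail vein over 20–30 s. Plasma was sampled by cardiac puncture under isoflurane at 5 min and 0.25, 0.5, 1, 2, 4 and 8 h, with 4–5 rats per time point. Samples were assayed by LC-MS/MS. Vss was estimated by noncompartmental analysis of pooled composite data.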

[18] = Prodrug conversion in commercial liver S9 fractions assessed as conversion of oseltamivir to oseltamivir carboxylate; type: ADME, subcellular, Liver S9 fraction; procedure, shortened: as §5
[19] = Prodrug conversion in 7 days old female rat liver S9 fractions assessed as paranitrophenol generation rate assessed per mg of protein per min; type: ADME, subcellular, S9 fraction
[20] = Prodrug conversion in commercial liver S9 fractions assessed as oseltamivir carboxylate generation rate assessed per mg of protein per min; type: ADME, subcellular, S9 fraction; procedure, shortened: as §5
[21] = Prodrug conversion in commercial brain S9 fractions assessed as oseltamivir carboxylate generation rate assessed per mg of protein per min; type: ADME; procedure, shortened: as §5
LLC-PK1 [22] = test: Permeability from basolateral to apical side of pig LLC-PK1 cells over expressing human MDR1; type: ADME, cell-based, Sus scrofa; procedure, shortened: as §4
[23] = Prodrug conversion in human brain S9 fractions assessed as oseltamivir carboxylate generation rate assessed per mg of protein per min; type: ADME; procedure, shortened: as §5
[24] = Prodrug conversion in human liver S9 fractions assessed as conversion of oseltamivir to oseltamivir carboxylate; type: ADME, subcellular, S9 fraction; procedure, shortened: as §5

Cmax (Plasma [1]): 6880 ng/mL | beta t1/2 (Plasma [2]): 1.69 h | AUC (Brain): 145 | Kp [3]: 0.02 | Kp [4]: < 0.004 | Cmax (Cerebrospinal fluid): BLD | Kp [5]: 0.01 | AUC (Plasma [6]): 12800 | Vdss (Rattus norvegicus): 0.8 L/kg
SMILES: CCC(CC)O[C@@H]1C=C(C(=O)O)C[C@H](N)[C@H]1NC(C)=O [OSELTAMIVIR CARBOXYLATE]

Activity [7]: Not Active | Papp (LLC-PK1 [8]): 10.1 nm/s | Activity [9]: < 0.2 pmol/s | Activity [10]: 49 nmol | Activity [11]: 0.41% | Activity [12]: 574 nmol | Activity [13]: 1446 nmol | Activity [14]: Active | Activity [15]: 119 pmol/s | Activity [16]: 2.11 pmol/s | Vd [17]: 3 L/kg | Activity [18]: 3.79% | Activity [19]: 538 nmol | Activity [20]: 126 pmol/s | Activity [21]: 0.32 pmol/min/mg | Papp (LLC-PK1 [22]): 10.1 nm/s | Activity [23]: 0.39 pmol/s | Activity ([23]; BLD = below limit of detection): BLD | Activity [24]: 3.57%
SMILES: CCOC(=O)C1=C[C@@H](OC(CC)CC)[C@H](NC(C)=O)[C@@H](N)C1 [OSELTAMIVIR]
